# From ChEMBL document CHEMBL4610112, “Novel Pyrrolopyridone Bromodomain and Extra-Terminal Motif (BET) Inhibitors Effective in Endocrine-Resistant ER+ Breast Cancer with Acquired Resistance to Fulvestrant and Palbociclib” (J Med Chem, 2020)
# Experiments:
# [1] = target: Bromodomain and PHD finger-containing protein 3 (Homo sapiens, UniProt Q9ULD4); assay: Binding affinity to human partial length BRPF3 (E588 to G701 residues) expressed in bacterial expression system by BROMOscan assay
# Outline: (§1)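 BROMOscan panel of 40 bromodomains. Kd for DNA-tagged bromodomains determined by competition against an immobilized proprietary reference ligand.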
# MCF7:TAM1 = assay: Growth inhibition of tamoxifen-resistant human MCF7:TAM1 cells measured after 5 days by Hoechst 33342 dye based imaging analysis; type: functional, cell-based; conditions: MCF7:TAM1, 120 h
# Outline: (§2)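 Cells seeded at 2000/well in their maintenance medium, treated once the next day with compound (0.1 nM–10 μM; 0.1% DMSO final). Day 5 Hoechst 33342 staining with imaging count. Survival normalized to DMSO (100%) and JQ1 3 μM (0%). IC50 given as mean ± SEM from at least two passages, each in triplicate.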
# [2] = Growth inhibition of tamoxifen-resistant human MCF7:5C cells measured after 5 days by Hoechst 33342 dye based imaging analysis; type: functional; conditions: 120 h; outline: as §2
# [3] = target: SWI/SNF-related matrix-associated actin-dependent regulator of chromatin subfamily A member 2 (Homo sapiens, UniProt P51531); assay: Binding affinity to human partial length SMARCA2 (S1377 to Q1486 residues) expressed in bacterial expression system by BROMOscan assay; outline: as §1
# [4] = target: E3 ubiquitin-protein ligase TRIM33 (Homo sapiens, UniProt Q9UPN9); assay: Binding affinity to human partial length TRIM33 phd bromodomain (D882 to A1087 residues) expressed in bacterial expression system by BROMOscan assay; outline: as §1
# [5] = Growth inhibition of tamoxifen and palbociclib-resistant human MCF7:CPR cells measured after 5 days by Hoechst 33342 dye based imaging analysis; type: functional; conditions: 120 h; outline: as §2
# [6] = target: Histone acetyltransferase KAT2A (Homo sapiens, UniProt Q92830); assay: Binding affinity to human partial length GCN5L2 (E726 to K837 residues) expressed in bacterial expression system by BROMOscan assay; outline: as §1
# [7] = target: SWI/SNF-related matrix-associated actin-dependent regulator of chromatin subfamily A member 4 (Homo sapiens, UniProt P51532); assay: Binding affinity to human partial length SMARCA4 (A1448 to S1575 residues) expressed in bacterial expression system by BROMOscan assay; outline: as §1
# [8] = Growth inhibition of fulvestrant-resistant human MCF7:CFR cells measured after 5 days by Hoechst 33342 dye based imaging analysis; type: functional, cell-based; conditions: 120 h
# Outline: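 MCF-7:CFR cells kept 2 days in phenol red-free RPMI 1640 with 10% charcoal–dextran FBS, then seeded at 2000 cells/well. Single treatment at 0.1 nM–10 μM (0.1% DMSO final) for 5 days. Nuclei stained with Hoechst 33342 and counted by imaging. Survival normalized to DMSO (100%) and JQ1 3 μM (0%). Mean ± SEM from at least two passages, triplicates in each.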
# [9] = target: ATPase family AAA domain-containing protein 2 (Homo sapiens, UniProt Q6PL18); assay: Binding affinity to human partial length ATAD2A (Q981 to R1108 residues) expressed in bacterial expression system by BROMOscan assay; outline: as §1
# [10] = target: Nucleosome-remodeling factor subunit BPTF (Homo sapiens, UniProt Q12830); assay: Binding affinity to human partial length FALZ (S2791 to H2911 residues) expressed in bacterial expression system by BROMOscan assay; outline: as §1
# [11] = target: Bromodomain and WD repeat-containing protein 1 (Homo sapiens, UniProt Q9NSI6); assay: Binding affinity to human partial length WDR9 bromodomain 2 (A1310 to E1430 residues) expressed in bacterial expression system by BROMOscan assay; outline: as §1
# [12] = target: Bromodomain-containing protein 8 (Homo sapiens, UniProt Q9H0E9); assay: Binding affinity to human partial length BRD8 BD2 (D1095 to F1235 residues) expressed in mammalian expression system BROMOscan assay; outline: as §1
# [13] = Growth inhibition of tamoxifen-sensitive human MCF7:WS8 cells measured after 5 days by Hoechst 33342 dye based imaging analysis; type: functional; conditions: MCF7:WS8, 120 h; outline: as §2
# [14] = target: Bromodomain-containing protein 7 (Homo sapiens, UniProt Q9NPI1); assay: Binding affinity to human partial length BRD7 (L125 to R254 residues) expressed in mammalian expression system by BROMOscan assay; outline: as §1
# T47D = assay: Growth inhibition of tamoxifen-sensitive human T47D cells measured after 5 days by Hoechst 33342 dye based imaging analysis; type: functional, cell-based; conditions: 120 h; outline: as §2
# [15] = Growth inhibition of human T47D:TDG cells harboring ESR1 D538G mutant measured after 5 days by Hoechst 33342 dye based imaging analysis; type: functional; conditions: 120 h; outline: as §2
# [16] = target: ATPase family AAA domain-containing protein 2B (Homo sapiens, UniProt Q9ULI0); assay: Binding affinity to human partial length ATAD2B (Q955 to R1082 residues) expressed in bacterial expression system by BROMOscan assay; outline: as §1
# [17] = Growth inhibition of fulvestrant-resistant human MCF7:CFR 3D spheroid cells at 100 nM supplemented with fresh medium containing compound every 2 to 3 days for 9 days by celltitre-glo assay relative to control; type: functional
# Outline: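 MCF-7:CFR cells seeded at 1000 cells/well in ultralow-attachment round-bottom plates and grown 24 h untreated as spheroids. Half the medium then replaced with 2× treatment medium, repeated every 2–3 days. Viability read by CellTiter-Glo 3D luminescence at day 9 and normalized to blank (medium plus reagent).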
# [18] = target: Transcription intermediary factor 1-alpha (Homo sapiens, UniProt O15164); assay: Binding affinity to human partial length TRIM24 phd bromodomain (P790 to P977 residues) expressed in bacterial expression system by BROMOscan assay; outline: as §1
# Cytochrome P450 3A4 = Cytochrome P450 3A4 (Homo sapiens, UniProt P08684); assay: Inhibition of human CYP3A4; type: ADME
# [19] = target: Bromodomain adjacent to zinc finger domain protein 2B (Homo sapiens, UniProt Q9UIF8); assay: Binding affinity to human partial length BAZ2B (S2054 to S2168 residues) expressed in bacterial expression system by BROMOscan assay; outline: as §1
# Protein polybromo-1 = Protein polybromo-1 (Homo sapiens, UniProt Q86U86); assay: Binding affinity to human partial length PBRM1 bromodomain 2 (S178 to E291 residues) expressed in bacterial expression system by BROMOscan assay; outline: as §1
# [20] = target: Histone acetyltransferase KAT2B (Homo sapiens, UniProt Q92831); assay: Binding affinity to human partial length PCAF (G715 to D831 residues) expressed in bacterial expression system by BROMOscan assay; outline: as §1
# [21] = Induction of thrombocytopenia in rat assessed as platelet count […] at 3 mg/kg, po administered daily for 10 days (reference value: […]); type: organism-based; conditions: in vivo, 240 h
# ATPase family AAA domain-containing protein 2, sequence (Q6PL18 whole entry, the tested form may be a part): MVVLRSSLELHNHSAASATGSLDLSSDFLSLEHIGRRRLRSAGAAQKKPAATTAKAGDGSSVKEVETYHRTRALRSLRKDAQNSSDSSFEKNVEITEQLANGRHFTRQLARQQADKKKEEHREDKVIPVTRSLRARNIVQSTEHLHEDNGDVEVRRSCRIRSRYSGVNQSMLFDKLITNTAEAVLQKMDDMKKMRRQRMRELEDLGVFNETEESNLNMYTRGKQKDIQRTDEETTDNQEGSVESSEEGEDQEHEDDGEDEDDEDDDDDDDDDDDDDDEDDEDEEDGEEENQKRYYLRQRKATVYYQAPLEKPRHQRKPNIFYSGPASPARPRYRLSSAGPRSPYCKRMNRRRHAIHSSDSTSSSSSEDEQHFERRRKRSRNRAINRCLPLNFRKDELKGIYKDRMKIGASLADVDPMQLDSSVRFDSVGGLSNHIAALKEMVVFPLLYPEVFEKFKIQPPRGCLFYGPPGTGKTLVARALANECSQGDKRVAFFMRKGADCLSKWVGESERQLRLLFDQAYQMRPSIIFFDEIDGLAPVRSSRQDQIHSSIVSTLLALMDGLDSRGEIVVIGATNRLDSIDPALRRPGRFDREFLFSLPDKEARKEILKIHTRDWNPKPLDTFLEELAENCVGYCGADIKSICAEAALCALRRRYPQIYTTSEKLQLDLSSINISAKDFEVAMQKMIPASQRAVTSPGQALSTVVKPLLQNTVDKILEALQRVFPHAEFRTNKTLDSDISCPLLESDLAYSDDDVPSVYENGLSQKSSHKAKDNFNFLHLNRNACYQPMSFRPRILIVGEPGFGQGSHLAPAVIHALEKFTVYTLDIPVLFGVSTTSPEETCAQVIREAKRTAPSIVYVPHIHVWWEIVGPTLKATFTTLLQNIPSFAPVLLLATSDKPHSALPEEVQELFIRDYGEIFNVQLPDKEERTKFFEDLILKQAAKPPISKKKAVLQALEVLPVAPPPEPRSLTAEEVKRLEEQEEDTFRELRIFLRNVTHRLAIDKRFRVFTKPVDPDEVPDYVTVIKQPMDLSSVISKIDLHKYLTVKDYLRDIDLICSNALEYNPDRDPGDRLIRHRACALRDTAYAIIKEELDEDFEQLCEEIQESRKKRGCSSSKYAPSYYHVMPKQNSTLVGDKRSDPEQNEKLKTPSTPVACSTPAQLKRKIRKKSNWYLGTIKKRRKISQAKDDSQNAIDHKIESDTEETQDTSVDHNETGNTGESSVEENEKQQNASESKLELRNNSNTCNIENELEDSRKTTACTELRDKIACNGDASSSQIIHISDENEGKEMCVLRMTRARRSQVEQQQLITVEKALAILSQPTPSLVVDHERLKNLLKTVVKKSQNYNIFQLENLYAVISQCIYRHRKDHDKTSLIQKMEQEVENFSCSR
# Transcription intermediary factor 1-alpha, sequence (O15164 whole entry, the tested form may be a part): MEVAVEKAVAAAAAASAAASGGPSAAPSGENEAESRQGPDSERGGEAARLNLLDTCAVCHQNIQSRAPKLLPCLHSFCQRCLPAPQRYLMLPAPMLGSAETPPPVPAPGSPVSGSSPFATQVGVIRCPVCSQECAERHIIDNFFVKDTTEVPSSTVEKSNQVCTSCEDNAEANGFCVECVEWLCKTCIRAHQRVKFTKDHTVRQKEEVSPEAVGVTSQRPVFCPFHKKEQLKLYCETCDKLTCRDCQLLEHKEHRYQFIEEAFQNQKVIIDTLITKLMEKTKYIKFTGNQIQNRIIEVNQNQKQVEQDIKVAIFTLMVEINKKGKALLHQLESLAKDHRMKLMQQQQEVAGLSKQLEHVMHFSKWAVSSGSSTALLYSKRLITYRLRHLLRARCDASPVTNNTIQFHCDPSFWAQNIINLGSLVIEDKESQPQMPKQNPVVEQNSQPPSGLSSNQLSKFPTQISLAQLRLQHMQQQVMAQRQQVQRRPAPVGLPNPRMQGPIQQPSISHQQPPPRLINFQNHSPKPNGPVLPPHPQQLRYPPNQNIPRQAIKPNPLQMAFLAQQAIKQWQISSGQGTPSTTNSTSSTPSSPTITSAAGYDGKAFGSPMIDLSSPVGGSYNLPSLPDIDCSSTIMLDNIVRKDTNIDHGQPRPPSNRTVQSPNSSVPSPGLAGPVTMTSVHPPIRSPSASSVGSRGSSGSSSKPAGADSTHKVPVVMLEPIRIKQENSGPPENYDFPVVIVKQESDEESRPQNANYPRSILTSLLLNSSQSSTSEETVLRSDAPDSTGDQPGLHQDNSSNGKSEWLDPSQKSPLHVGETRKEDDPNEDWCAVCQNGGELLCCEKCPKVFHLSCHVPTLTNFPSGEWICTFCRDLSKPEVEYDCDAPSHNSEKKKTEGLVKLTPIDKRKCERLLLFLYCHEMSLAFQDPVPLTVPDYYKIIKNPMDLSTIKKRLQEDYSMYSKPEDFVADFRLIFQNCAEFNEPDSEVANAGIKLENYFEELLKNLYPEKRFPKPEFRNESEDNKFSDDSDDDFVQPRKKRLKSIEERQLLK
# Bromodomain and WD repeat-containing protein 1, sequence (Q9NSI6 whole entry, the tested form may be a part): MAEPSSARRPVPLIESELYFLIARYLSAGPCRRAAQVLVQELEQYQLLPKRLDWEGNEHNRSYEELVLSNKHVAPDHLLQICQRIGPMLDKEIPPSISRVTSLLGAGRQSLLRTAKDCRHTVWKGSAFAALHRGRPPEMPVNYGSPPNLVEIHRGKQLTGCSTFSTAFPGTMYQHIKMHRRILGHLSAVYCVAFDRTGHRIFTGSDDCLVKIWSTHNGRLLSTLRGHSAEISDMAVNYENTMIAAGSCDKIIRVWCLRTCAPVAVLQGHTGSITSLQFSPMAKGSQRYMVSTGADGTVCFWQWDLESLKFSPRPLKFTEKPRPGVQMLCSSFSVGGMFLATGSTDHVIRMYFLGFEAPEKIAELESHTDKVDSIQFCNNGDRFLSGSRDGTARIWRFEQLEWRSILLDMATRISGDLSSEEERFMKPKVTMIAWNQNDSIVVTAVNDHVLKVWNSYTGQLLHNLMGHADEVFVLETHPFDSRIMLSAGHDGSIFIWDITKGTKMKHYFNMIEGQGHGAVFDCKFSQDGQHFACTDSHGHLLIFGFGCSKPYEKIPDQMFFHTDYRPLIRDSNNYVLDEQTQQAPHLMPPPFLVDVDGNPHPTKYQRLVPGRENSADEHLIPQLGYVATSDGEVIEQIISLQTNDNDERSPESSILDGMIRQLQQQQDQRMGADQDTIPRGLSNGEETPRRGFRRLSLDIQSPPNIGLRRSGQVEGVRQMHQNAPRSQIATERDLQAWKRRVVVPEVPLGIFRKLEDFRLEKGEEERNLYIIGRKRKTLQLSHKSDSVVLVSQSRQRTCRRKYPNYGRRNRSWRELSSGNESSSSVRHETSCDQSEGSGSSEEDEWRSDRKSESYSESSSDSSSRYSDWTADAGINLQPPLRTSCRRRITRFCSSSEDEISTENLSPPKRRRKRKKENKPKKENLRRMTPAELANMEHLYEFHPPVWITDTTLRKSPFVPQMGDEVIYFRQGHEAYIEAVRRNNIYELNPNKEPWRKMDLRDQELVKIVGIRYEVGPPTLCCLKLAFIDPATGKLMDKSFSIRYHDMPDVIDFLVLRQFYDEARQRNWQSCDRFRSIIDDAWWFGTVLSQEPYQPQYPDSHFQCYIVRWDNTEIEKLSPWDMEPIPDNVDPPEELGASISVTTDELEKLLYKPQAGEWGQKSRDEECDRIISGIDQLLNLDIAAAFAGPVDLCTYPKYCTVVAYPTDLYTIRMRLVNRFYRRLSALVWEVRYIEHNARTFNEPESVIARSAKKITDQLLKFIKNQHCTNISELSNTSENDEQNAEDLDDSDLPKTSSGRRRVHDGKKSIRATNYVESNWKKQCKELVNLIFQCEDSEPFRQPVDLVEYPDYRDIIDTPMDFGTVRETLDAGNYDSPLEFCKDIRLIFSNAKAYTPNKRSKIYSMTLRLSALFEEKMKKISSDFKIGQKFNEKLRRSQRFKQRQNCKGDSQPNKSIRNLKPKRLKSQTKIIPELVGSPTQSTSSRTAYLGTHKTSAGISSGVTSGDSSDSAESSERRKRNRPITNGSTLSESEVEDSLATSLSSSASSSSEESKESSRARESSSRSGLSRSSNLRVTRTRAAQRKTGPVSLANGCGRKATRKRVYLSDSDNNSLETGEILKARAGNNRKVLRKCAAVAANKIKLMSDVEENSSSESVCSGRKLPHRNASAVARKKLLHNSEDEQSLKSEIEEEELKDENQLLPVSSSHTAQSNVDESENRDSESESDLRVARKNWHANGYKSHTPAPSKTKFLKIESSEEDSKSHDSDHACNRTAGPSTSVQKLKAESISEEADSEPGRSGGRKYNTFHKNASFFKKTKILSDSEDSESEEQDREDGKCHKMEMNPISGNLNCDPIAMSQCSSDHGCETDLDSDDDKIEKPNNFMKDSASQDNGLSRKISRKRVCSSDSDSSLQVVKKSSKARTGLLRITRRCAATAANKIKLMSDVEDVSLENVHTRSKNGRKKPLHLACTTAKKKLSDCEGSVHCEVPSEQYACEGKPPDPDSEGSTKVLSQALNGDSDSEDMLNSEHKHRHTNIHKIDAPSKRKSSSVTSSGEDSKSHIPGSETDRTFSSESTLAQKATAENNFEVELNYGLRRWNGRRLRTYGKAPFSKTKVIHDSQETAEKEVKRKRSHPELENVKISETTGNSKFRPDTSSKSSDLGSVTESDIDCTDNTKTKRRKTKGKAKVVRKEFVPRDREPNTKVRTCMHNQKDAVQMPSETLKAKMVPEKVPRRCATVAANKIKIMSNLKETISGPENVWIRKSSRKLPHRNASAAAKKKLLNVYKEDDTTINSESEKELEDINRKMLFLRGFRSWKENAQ
smiles,measurement,setting,value
CCS(=O)(=O)Nc1cc(-c2cn(C)c3c(=O)[nH]ccc23)cc2c1ccn2C(C)(c1ccccn1)c1ccccn1,Kd,[1],> 10 µM
same,IC50,MCF7:TAM1; read-out: IC50,< 0.01 µM
same,IC50,MCF7:TAM1; read-out: pIC50 (converted),0.00316 µM
same,IC50,[2]; read-out: IC50,< 0.01 µM
same,IC50,[2]; read-out: pIC50 (converted),0.002 µM
same,Kd,[3],> 10 µM
same,Kd,[4],> 10 µM
same,IC50,[5],< 0.01 µM
same,Kd,[6],> 10 µM
same,Kd,[7],> 10 µM
same,IC50,[8],0.0009 µM
same,Kd,[9],> 10 µM
same,Kd,[10],> 10 µM
same,Kd,[11],> 10 µM
same,Kd,[12],> 10 µM
same,IC50,[13]; read-out: IC50,< 0.01 µM
same,IC50,[13]; read-out: pIC50 (converted),0.00398 µM
same,Kd,[14],> 10 µM
same,IC50,T47D; read-out: IC50,< 0.01 µM
same,IC50,T47D; read-out: pIC50 (converted),0.00316 µM
same,IC50,[15]; read-out: IC50,< 0.01 µM
same,IC50,[15]; read-out: pIC50 (converted),0.00631 µM
same,Kd,[16],> 10 µM
same,growth inhibition (GI),[17],100%
same,Kd,[18],> 10 µM
same,IC50,Cytochrome P450 3A4,≥ 10 µM
same,Kd,[19],> 10 µM
same,Kd,Protein polybromo-1,> 10 µM
same,Kd,[20],> 10 µM
CCS(=O)(=O)Nc1ccc(Oc2ccc(F)cc2F)c(-c2cn(C)c(=O)c3[nH]ccc23)c1 [MIVEBRESIB],platelet count,[21],173 10^3/µL
